According to article PMC3559019 (Chemistry & biology, 2013):

Tests used:
c-Src = c-Src (Homo sapiens, UniProt P12931); test: In vitro kinase assay, c-Src; format: biochemical
Lck = Lck (Homo sapiens, UniProt P06239); test: In vitro kinase assay, Lck; format: biochemical
Lyn = Lyn (Homo sapiens, UniProt P07948); test: In vitro kinase assay, Lyn; format: biochemical
[1] = test system: Nef-defective (ΔNef) HIV-1 NL4-3; test: Nef-defective HIV-1 replication in CEM-T4 cells; format: cell-based
HIV-1 NL4-3 = test: HIV-1 infectivity in TZM-bl reporter cells; format: cell-based; settings: luciferase 48 h
[2] = test system: Nef-dependent SFK activation; test: Endogenous SFK activation in HIV-infected CEM-T4 cells; format: cell-based; settings: 1.0 μM
How it was run: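 CEM-T4 cells (1 × 10^5) were infected with 50 pg p24 equivalents/ml wild-type HIV-1 NL4-3, ΔNef mutant or Nef chimeras in 10 ml, with test compound (1 μM) or DMSO carrier. Cells were lysed 8 days later and SFKs were immunoprecipitated with a pan-specific antibody. Immunoblots used an anti-pY418 activation-loop antibody. Lysates were blotted for Gag, Nef and actin (loading control). Uninfected cells were included.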

[3] = test system: HIV-1 Nef Asn126 mutants (Ala, Leu, Gln); test: Surface plasmon resonance, Nef Asn126 mutants; format: binding; settings: SPR, B9 10 μM
SIV quasispecies ΔB670 = test: SIV replication in CEM-174 cells; format: cell-based; settings: Simian immunodeficiency virus, CEM174, 120 h, read-out: IC50, SIV replication
How it was run: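 CEM-174 cells received test compound in DMSO over a range of concentrations, 1 h before infection with the pathogenic SIV quasispecies ΔB670. Replication was measured 5 d later as p27 Gag protein by ELISA.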

SIV ΔB670 = test: SIV infectivity in TZM-bl reporter cells; format: cell-based; settings: Simian immunodeficiency virus, read-out: IC50, SIV infectivity
How it was run: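 TZM-bl reporter cells (2.5 × 10^4/well) were plated 8 h before infection to adhere. Test compound was pre-incubated with SIV ΔB670 for 4 h, then added to the cells (final 200 μl). After 48 h at 37 °C, cells were washed with PBS and lysed. Infectivity was read as luciferase luminescence.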

Nef dimerization = Nef dimerization (Human immunodeficiency virus type 1 group M subtype B, UniProt P03407); test: BiFC assay for Nef dimerization in 293T cells; format: cell-based, HIV-1; settings: 1–6 μM, 48 h
Sequence of Nef dimerization (P03407 whole entry): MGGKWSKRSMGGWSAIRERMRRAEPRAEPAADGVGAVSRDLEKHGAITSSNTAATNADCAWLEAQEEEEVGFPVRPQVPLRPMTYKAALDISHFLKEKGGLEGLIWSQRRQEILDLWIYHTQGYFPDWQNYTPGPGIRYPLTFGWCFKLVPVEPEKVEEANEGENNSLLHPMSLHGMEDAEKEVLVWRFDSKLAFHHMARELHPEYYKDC

Sequence of c-Src (P12931 whole entry, species assumed): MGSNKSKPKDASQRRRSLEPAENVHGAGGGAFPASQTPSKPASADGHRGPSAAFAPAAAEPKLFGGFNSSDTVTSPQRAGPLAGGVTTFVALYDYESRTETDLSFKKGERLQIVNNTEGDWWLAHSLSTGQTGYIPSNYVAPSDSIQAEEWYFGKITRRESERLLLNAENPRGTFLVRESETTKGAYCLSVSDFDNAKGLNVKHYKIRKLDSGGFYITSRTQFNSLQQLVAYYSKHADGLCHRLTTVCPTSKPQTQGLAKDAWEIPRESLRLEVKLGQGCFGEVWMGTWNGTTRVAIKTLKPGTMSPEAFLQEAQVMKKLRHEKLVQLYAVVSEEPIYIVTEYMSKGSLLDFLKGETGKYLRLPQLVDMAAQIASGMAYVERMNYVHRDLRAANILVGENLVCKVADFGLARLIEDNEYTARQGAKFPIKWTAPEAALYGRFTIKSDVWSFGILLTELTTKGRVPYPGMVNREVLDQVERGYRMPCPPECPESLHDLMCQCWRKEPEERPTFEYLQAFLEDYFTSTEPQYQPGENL
Sequence of Lyn (P07948 whole entry, species assumed): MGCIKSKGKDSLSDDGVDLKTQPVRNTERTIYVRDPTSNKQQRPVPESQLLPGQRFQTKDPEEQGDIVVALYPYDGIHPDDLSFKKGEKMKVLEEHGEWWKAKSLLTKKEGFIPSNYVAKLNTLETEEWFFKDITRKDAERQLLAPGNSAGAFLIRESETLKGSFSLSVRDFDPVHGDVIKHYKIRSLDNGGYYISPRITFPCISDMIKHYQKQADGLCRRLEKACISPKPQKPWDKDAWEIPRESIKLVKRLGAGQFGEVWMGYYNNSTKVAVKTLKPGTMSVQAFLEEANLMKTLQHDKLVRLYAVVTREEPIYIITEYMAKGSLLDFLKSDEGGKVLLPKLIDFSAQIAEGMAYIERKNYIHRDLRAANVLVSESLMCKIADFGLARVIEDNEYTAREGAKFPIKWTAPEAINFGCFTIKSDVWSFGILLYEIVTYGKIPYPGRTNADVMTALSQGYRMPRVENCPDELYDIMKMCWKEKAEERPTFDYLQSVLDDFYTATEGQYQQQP
Sequence of Lck (P06239 whole entry, species assumed): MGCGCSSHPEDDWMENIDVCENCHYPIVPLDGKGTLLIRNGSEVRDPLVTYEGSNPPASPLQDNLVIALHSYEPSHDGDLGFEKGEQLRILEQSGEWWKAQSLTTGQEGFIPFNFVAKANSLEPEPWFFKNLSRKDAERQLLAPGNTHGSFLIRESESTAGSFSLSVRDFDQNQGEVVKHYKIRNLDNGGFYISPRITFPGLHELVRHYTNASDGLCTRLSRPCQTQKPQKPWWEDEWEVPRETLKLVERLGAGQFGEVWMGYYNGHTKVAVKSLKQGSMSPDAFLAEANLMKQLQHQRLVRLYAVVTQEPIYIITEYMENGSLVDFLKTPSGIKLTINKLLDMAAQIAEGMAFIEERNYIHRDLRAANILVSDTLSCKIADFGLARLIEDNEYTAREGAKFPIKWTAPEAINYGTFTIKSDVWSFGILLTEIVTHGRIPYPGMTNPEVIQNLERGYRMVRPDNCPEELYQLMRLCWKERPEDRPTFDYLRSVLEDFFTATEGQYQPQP

NC(=S)n1nc(-c2ccc([N+](=O)[O-])cc2)c(/N=N/c2cccc(Cl)c2)c1O [B9, (E)-4-((3-chlorophenyl)diazenyl)-5-hydroxy-3-(4-nitrophenyl)-1H-pyrazole-1-carbothioamide]
IC50 (c-Src): > 20000 nM
IC50 (Lck): > 20000 nM
IC50 (Lyn): > 20000 nM
Effect on Nef-defective HIV replication (chimera experiment) ([1]; 0.3 and 1.0 μM, 10 days): no effect
Effect on replication of Nef-defective HIV-1 ([1]; highest concentration tested 3.0 μM): unaffected
Nef-mediated enhancement of HIV-1 infectivity (HIV-1 NL4-3): inhibited Nef-mediated enhancement of HIV-1 infectivity in a concentration-dependent manner
Nef-dependent SFK activation (pY418) [2]: completely inhibited
Binding to Nef Asn126 mutants [3]: none of these mutants demonstrated detectable binding
IC50 (SIV quasispecies ΔB670): ~1000 nM
IC50 (SIV ΔB670): ~3000 nM
Nef BiFC signal (Nef dimerization) (Nef dimerization): concentration-dependent loss
